Measurements reported in ChEMBL document CHEMBL4622928, “Discovery of 5-(4-methylpiperazin-1-yl)-2-nitroaniline derivatives as a new class of SIRT6 inhibitors” (Bioorg Med Chem Lett, 2020).
pIC50, pKd: −log10 of the molar value.

Tests used:
[1] = target: NAD-dependent protein deacylase sirtuin-6 (Homo sapiens, UniProt Q8N6T7); assay: Binding affinity to SIRT6 (unknown origin) by isothermal titration calorimetry
[2] = target: T1, NAD-dependent protein deacetylase sirtuin-2 (Homo sapiens, UniProt Q8IXJ6); assay: Inhibition of SIRT2 (unknown origin)
T1 sequence (Q8IXJ6 whole entry): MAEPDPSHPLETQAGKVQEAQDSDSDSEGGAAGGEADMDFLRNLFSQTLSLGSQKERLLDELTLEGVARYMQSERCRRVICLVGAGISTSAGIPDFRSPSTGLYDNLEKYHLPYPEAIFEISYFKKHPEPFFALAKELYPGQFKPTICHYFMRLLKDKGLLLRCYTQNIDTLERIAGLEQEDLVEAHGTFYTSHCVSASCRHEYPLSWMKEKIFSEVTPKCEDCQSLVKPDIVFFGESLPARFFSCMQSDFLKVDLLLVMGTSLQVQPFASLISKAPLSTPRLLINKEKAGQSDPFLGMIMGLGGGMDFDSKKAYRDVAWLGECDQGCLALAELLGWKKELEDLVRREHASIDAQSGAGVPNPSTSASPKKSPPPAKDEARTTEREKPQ
How it was run: (§1)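 Each deacetylase was run in a Fluor de Lys (FDL) fluorogenic deacetylation assay as a selectivity screen, with compound tested at concentrations up to 200 μM. IC50 was estimated from the dose-response.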

Histone deacetylase 4 = Histone deacetylase 4 (Homo sapiens, UniProt P56524); assay: Inhibition of HDAC4 (unknown origin); how it was run: as §1
Chain of Histone deacetylase 4 (P56524 whole entry): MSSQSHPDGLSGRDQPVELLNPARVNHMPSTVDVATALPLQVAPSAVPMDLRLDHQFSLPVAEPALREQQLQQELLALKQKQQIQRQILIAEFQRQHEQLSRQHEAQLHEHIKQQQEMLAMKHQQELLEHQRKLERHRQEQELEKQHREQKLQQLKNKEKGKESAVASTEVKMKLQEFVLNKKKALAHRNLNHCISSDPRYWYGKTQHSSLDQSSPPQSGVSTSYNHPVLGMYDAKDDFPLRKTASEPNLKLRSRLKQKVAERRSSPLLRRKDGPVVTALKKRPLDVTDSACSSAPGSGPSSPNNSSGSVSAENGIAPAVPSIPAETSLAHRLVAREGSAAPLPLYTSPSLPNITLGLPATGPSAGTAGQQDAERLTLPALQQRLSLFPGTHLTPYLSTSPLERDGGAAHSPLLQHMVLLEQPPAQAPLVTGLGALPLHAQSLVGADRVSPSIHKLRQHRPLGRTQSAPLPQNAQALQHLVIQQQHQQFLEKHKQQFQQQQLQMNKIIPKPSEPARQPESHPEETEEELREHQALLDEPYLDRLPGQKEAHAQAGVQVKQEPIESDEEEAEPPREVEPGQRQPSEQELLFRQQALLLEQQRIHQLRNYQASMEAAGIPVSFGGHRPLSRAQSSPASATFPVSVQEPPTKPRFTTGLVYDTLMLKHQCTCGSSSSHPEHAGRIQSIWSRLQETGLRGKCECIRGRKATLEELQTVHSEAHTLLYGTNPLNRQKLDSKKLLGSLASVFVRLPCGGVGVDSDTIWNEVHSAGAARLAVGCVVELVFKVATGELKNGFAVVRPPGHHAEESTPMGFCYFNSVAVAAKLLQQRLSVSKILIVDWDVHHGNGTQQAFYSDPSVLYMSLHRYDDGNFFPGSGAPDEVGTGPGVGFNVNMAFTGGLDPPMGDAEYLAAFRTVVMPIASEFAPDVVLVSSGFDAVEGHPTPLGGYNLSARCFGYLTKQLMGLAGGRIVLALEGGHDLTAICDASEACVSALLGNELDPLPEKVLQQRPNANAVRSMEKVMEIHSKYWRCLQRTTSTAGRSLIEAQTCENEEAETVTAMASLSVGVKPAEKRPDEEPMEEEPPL

BXPC-3 = assay: Upregulation of GLUT1 expression in human BxPC3 cells measured after 72 hrs by Western blot analysis; assay type: functional, cell-based
How it was run: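 BxPC-3 cells were exposed to 1.25, 2.5, 5 and 10 μM compound for 72 h. GLUT1 protein was then detected by western blot, with α-tubulin as loading control.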

Chain of NAD-dependent protein deacylase sirtuin-6 (Q8N6T7 whole entry): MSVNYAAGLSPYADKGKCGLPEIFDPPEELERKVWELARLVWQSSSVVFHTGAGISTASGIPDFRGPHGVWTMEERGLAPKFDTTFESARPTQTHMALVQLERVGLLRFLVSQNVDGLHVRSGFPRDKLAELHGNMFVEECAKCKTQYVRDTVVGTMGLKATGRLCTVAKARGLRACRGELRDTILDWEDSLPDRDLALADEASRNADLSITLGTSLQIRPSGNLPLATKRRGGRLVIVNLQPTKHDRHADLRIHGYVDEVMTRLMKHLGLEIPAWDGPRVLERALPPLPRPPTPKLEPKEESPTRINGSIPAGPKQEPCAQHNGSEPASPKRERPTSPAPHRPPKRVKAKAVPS

Q: With `CN1CCN(c2ccc([N+](=O)[O-])c(N)c2)CC1` as the compound, how does the pKd [1] read?
A: The pKd was 5.00.

Q: What about the pIC50 [2] of the same compound?
A: The pIC50 was < 3.70.

Q: What about the pIC50 (Histone deacetylase 4) of the same compound?
A: Its pIC50 is < 3.70.

Q: And the Activity (BXPC-3)?
A: The Activity was “Dose-dependent effect”.
